Source: PubChem BioAssay
A selection: hits, their analogues and other compounds. The true share with any hit is near 2.5%.
PRMT1 inh: inhibitors of human PRMT1. 370,000 compounds, 1.3% hits. inhibition, % at 2.79 µM. AID 652257. recombinant PRMT1, activity-based probe fluorescence polarization;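 active = inhibition above about 21% made by adding two undisclosed values, limit read from the data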
Target sequence (Q99873 whole entry, looked up): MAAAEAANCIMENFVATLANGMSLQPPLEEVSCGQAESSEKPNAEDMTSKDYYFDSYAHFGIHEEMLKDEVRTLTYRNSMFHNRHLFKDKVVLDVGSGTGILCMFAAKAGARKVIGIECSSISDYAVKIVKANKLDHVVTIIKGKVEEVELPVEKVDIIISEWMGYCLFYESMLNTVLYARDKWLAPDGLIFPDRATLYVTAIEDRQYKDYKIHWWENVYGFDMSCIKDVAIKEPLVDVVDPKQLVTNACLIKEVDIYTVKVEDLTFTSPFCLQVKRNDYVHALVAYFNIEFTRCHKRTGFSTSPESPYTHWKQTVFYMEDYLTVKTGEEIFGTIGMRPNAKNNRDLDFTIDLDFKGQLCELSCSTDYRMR
PAD4 inh: PAD4 (human) enzyme inhibition; 330,000 compounds, 0.41% hits; inhibition, % at 6.36 µM; recombinant PAD4, RCA probe fluorescence polarization; AID 485272; Q9UM07;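 active = percent inhibition above a cutoff equal to the mean of all tested compounds plus 3 SD, cut at about 15% in these data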;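 also: 0% = PAD4 with RCA probe and DMSO and 100% = probe without PAD4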
GSTO1 inh: blocks human GSTO1 in RBBP9 counter-screen; recombinant GSTO1, activity-based probe fluorescence polarization; inhibition, % at 5.96 µM; 300,000 compounds, 1.1% hits;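 active = inhibition above the campaign mean inhibition plus 3 SD, cut at about 35% in these data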;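 also: 0% = GSTO1-1 with DMSO and 100% = wells lacking GSTO1-1 enzyme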
Target sequence (P78417 whole entry, looked up): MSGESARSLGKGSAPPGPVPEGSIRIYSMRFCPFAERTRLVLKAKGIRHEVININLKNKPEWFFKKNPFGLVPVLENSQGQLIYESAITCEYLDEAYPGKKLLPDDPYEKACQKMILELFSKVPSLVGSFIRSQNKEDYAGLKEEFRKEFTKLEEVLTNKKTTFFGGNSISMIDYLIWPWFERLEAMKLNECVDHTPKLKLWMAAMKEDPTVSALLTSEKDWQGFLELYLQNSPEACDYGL
TDP2 inh: TDP2 (human) inhibition, absorbance primary screen. O95551. recombinant TDP2, T5PNP hydrolysis, p-nitrophenol absorbance 415 nm. inhibition, % at 12.8 µM. 370,000 compounds, 0.34% hits. AID 720702;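 active = inhibition above the mean of all tested compounds plus 3 SD, set per campaign, cut at about 25% in these data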;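 also: 0% = DMSO with enzyme and 100% = buffer with substrate but no TDP2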
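Test system: Human TDP2 enzyme | Reagent: 5 mM T5PNP | Compound dosing: 12.8 µM single point, 1% DMSO | Incubation: Enzyme reaction with compound for 2 h at 37 °C | Technique: p-Nitrophenol epi absorbance | Read-out: % inhibition relative to enzyme-containing and enzyme-free wells | Benchmarks: High control without enzyme, low control DMSO plus TDP2 | Replicates: Singlicate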
Fh CTSL1 inh: blocks F. hepatica cathepsin L1 in PFM18AAP counter-screen | recombinant F. hepatica cathepsin L1, Z-Leu-Arg-MCA fluorescence | inhibition, % at 5.96 µM | 300,000 compounds, 0.49% hits | AID 1906;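 active = inhibition above the mean of all tested compounds plus 3 SD, set per screening campaign, cut at about 17% in these data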;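 also: 0% = plate median of test compound wells and 100% = 1 µM Z-Phe-Ala-diazomethylketone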
* marks the source's active call; other numbers are inactive results; . = no result given.

SMILES	PRMT1 inh	PAD4 inh	GSTO1 inh	TDP2 inh	Fh CTSL1 inh
CN(Cc1cnn(C)c1)Cc1nc(-c2ccc(Cl)cc2)no1	3.1	3.1	4.7	-9.5	-2.5
Cc1cnc(C)c(Nc2nc(C(N)Cc3ccc(Cl)cc3)cs2)n1 (stereo unspecified)	24.7*	.	.	-12.7	.
CCOC(=O)CC(C#N)c1cn(C)c2ccccc12 (stereo unspecified)	-1.3	3.3	-0.9	4.3	28.2*
CS(=O)(=O)NCCSCc1ccccc1	0.9	-4.4	2.3	-8.7	19.0*
O=C1c2ccccc2C(=O)N1CSc1nnnn1-c1ccccc1	4.1	0.3	37.1*	-7.3	-1.6
CCc1ccc(NC(=O)CSc2nccn(-c3ccc4c(c3)OCCO4)c2=O)cc1	22.0*	.	.	-11.4	.
O=[N+]([O-])c1c(NCCCO)cc(Sc2nc3ccccc3s2)c2nonc12	.	-6.0	30.9	.	7.6
COc1ccc(CNC(=S)Nc2ccc(S(N)(=O)=O)cc2)cc1	6.4	2.5	10.1	43.4*	-2.2
CCCCOc1cccc(C2C(C(=O)c3ccc(C)o3)=C(O)C(=O)N2c2nnc(C)s2)c1 (stereo unspecified)	23.1*	.	.	3.3	.
CCOC(=O)c1c(/N=C/C2=C(O)CCCC2=O)sc(C)c1C	2.5	-4.4	3.9	4.0	0.8
c1coc(-c2nc3c4ccccc4ccn3c2Cc2ccsc2)c1	32.4*	.	.	-7.5	.
C1=CC2c3ccccc3NC(c3ccncc3)C2C1 (stereo unspecified)	23.2*	-8.8	47.4*	12.4	0.5
O=C(C(Cl)Cl)N1CCN(Cc2ccc3c(c2)OCO3)CC1	1.4	-2.0	-0.1	4.3	-10.1
CCN(CC)C(=O)CSc1nnc([C@@H](N)C(C)C)o1	4.6	-5.6	-7.3	0.0	32.7*
COC(=O)c1ccc(CSc2nc3ccccc3s2)o1	0.8	-6.2	-5.2	-7.9	-3.7
CCCCc1sc(-c2c(C#N)c(N)nc3c2CCCCC3)cc1[N+](=O)[O-]	-1.2	-0.8	5.0	-6.3	0.3
CC(C)C[C@H](NC(=O)OC(C)(C)C)C(=O)N[C@@H](CO)[C@H](O)[C@@H]1C[C@@H]1C(=O)NC1CCCCC1	2.5	-0.1	-2.2	-8.3	32.9*
CCOC(=O)NNc1ccc2nonc2c1[N+](=O)[O-]	.	51.5*	88.9*	.	23.6*
COC(=O)CN(C#N)c1nc(N(C)C)nc(N(C)C)n1	-4.3	-2.3	-10.9	-1.9	21.1*
CC(C)[C@H](N)C(=O)N[C@H](C(=O)N1CCC2CCN(S(=O)(=O)c3ccccc3)CC21)C(C)C (stereo partly specified)	2.1	.	.	-0.5	.
Cc1ccc2nc3sc(C(=O)Nc4c(C)[nH]c(=O)[nH]c4=O)c(N)c3cc2c1	17.9	0.5	8.9	-2.5	1.4
O=C(/C=C/c1ccco1)Nc1nc(-c2ccccn2)cs1	23.0*	-4.6	12.5	-2.8	-0.4
CCCCOCCCNC(=O)C[C@@H]1C[C@@]2(C(=O)OC)CCCCC=C2N(Cc2ccccc2)C1=O	0.5	.	.	3.2	.
CO[C@H]([C@H](C)/C=C/N(C)C=O)[C@@H](C)C(=O)CC[C@H](C)[C@H](O)[C@H](C)[C@H]1OC(=O)/C=C/C(C)=C/C[C@H](O)C[C@@H]2C=CC[C@@H](C[C@H](OC)[C@@]3(CO3)[C@@H](OC)C[C@@H](OC)[C@@H]1C)O2	-1.3	.	.	-5.5	.
Cc1cc2ccccn2c1C(=O)c1ccc([N+](=O)[O-])o1	-1.1	-0.7	86.4*	7.4	8.2
SMILES	PRMT1 inh	PAD4 inh	GSTO1 inh	TDP2 inh	Fh CTSL1 inh
O=C1NC(=O)/C(=C\c2ccc(O)cc2O)S1	9.5	1.1	63.4*	4.4	-0.7
CCOc1ccc(C=Nn2c(-c3ccc(F)cc3)n[nH]c2=S)cc1	23.0*	.	.	8.3	.
O=C(CSc1nnc(-c2cccs2)o1)c1cccc([N+](=O)[O-])c1	-4.8	.	.	-11.4	.
O=C1NC(=S)/C(=C\c2ccc(-c3ccccc3Cl)o2)S1	67.1*	-3.5	35.3*	0.6	4.4
Cc1ccc(NC(=S)NNc2ccc(C(=O)O)cc2[N+](=O)[O-])cc1C	2.2	1.3	35.6*	-8.6	0.0
CCOC(=O)c1c(C)[nH]c(C(=O)CN2CCN(CC)CC2)c1C	-4.0	2.9	8.7	10.2	-1.7
Cc1cc(C(=O)CCl)c(C)n1CCc1ccc(Cl)cc1	-1.5	-2.3	88.3*	-4.1	21.2*
O=C(NC1CCCCN(Cc2ccc(Cl)cc2)C1=O)c1ccccc1-c1ccc(Cl)c(Cl)c1 (stereo unspecified)	-2.9	.	.	12.1	.
Cn1c(=O)[nH]c(=O)c2c1[nH]c(=S)n2CCCc1ccccc1	1.8	.	.	-11.3	.
O=C1N[C@@H](Cc2ccccc2)COC(=O)[C@@H](Cc2ccc(F)cc2)C/C=C\C[C@@H]1CC(=O)N(CCO)Cc1ccccc1	3.6	-1.2	.	-23.0	.
O=C1[C@@H](C2CCCCC2)[C@@H]2c3ccccc3C=NN2[C@@H]2c3ccccc3C=NN12	-1.5	.	.	10.3	.
CN(C)CCCN(C(=O)CCS(=O)(=O)c1ccccc1)c1nc2cc3c(cc2s1)OCO3	7.2	-1.7	-0.9	2.3	29.4*
Cc1ccc(S(=O)(=O)c2nc(S(C)(=O)=O)sc2N2CCCCCC2)cc1	-0.1	-0.1	0.2	16.8	3.4
COC(=O)[C@]1(Sc2ccc(C)cc2)CC(=O)N[C@@H]1c1ccco1	21.3*	.	.	-3.5	.
COC(=O)C[C@H]1CC[C@@H]2[C@H](COc3ccc(NC(=O)C(C)C)cc3C(=O)N2C)O1	3.6	.	.	-7.7	.
O=C(O)c1cc(-c2ccco2)nc2ccccc12	23.5*	-1.5	7.3	0.8	2.0
O=C(CC(c1ccc(F)cc1)c1ccco1)N1CCCC1 (stereo unspecified)	4.0	0.0	0.2	4.4	35.7*
CCCCNC(=O)NCCCN1CCN(c2ccc(F)cc2)CC1	-0.3	.	.	-2.4	.
CC(C)OC(=O)c1cc2c(ccn2C)n1CC(=O)N1CCC(Cc2ccccc2)CC1	-0.7	-5.0	-1.8	-5.2	4.0
N#Cc1c(-c2ccccc2)nc(SCC(=O)Nc2nnc(C(F)(F)F)s2)[nH]c1=O	0.5	-4.6	66.7*	1.4	6.6
CCc1nc2sc3ccccc3c(=O)c2c(=O)n1Cc1ccco1	21.2*	0.1	10.9	5.9	3.9
Cc1ccc(S(=O)(=O)N2CCN(C(=O)c3cccn3C)CC2)cc1	-3.9	.	.	12.0	.
CCOC(=O)c1cccc(NC(=S)NC(=O)c2cccnc2)c1	21.6*	3.4	4.4	-7.6	-2.3
CCOc1ccc(-n2c(SCC(=O)c3ccccc3Cl)nnc2-c2ccncc2)cc1	-4.2	.	.	-4.2	.
C=CCOc1ccc(C(=O)c2ccccc2)c(OCC(=O)NC2(C#N)CCCC2)c1	-0.2	-3.6	-4.8	1.1	17.7*
CC(NCc1ccco1)C(=O)N1CCN(c2ccc(F)cc2)CC1 (stereo unspecified)	-3.3	.	.	-4.2	.
COc1ccc(NC(=O)OCCN2CCCC23CCC(c2ccccc2)CC3)cc1 (stereo unspecified)	-0.2	.	.	8.0	.
